Results pooled from the literature.
Each line is one published result; the experiments were not run side by side.
CYP1A2: Cytochrome P450 1A2 (CYP1A2, Homo sapiens, UniProt P05177)

`CN(C)C(=O)c1cc2cnc(Nc3ccc(-c4ccc5c(=O)cc(N6CCOCC6)oc5c4)cc3)nc2n1C1CCCC1.Cl` has a Cmax of 3300 ng/mL (BALB/c mouse, plasma; oral, 20 mg/kg).
`CCCSc1ccc2nc(NC(=O)OC)[nH]c2c1` has a CC50 of greater than 200 µM (Vero; cell growth or viability, MTT; 72 h).
The viability of `NS(=O)(=O)c1ccc(-c2ccc(Nc3ccncc3)cc2)cc1` is reported as 76% (BHK-21; cell growth or viability, MTT; 100 µM).
With `C[C@@H](Oc1ccc(S(C)(=O)=O)cc1C(=O)N1C[C@@H]2C[C@]2(c2cc(C(F)(F)F)on2)C1)C(F)(F)F` the Vd/F was 273 L (human, plasma; oral, 10 mg, single dose, fasted).
`CC[C@H](C)[C@@H]([C@@H](CC(=O)N1CCC[C@H]1[C@H](OC)[C@@H](C)C(=O)N[C@@H](Cc1ccccc1)C(=O)NCCCO)OC)N(C)C(=O)[C@@H](NC(=O)[C@H](C(C)C)N(C)C)C(C)C` has an IC50 of 43.6 µM (Cytochrome P450 3A4 (CYP3A4, Homo sapiens, UniProt P08684); enzyme activity, inhibitor; human, liver microsomes).
With `COc1ccc2c(c1)CN(C(=O)CCN1CCC(Cc3ccccc3)CC1)CC[S@@+]2[O-]` the Vd was 86.7 L (male human, plasma; intravenous, 0.15 mg/kg, healthy volunteers).
The CC50 of `O=C1C(=O)c2cccnc2-c2ncccc21.O=C1C(=O)c2cccnc2-c2ncccc21.O=C1C(=O)c2cccnc2-c2ncccc21.[Cu+2].[O-][Cl+3]([O-])([O-])[O-].[O-][Cl+3]([O-])([O-])[O-]` is reported as greater than 200 µM (Vero; cell growth or viability, MTT; 72 h).
`OC[C@H]1O[C@@H](c2cc(Cc3ccc(C4CC4)cc3)c(Cl)c3c2CCO3)[C@H](O)[C@@H](O)[C@@H]1O` gave a Vd/F of 167 L (human, plasma; oral, 0.3 mg, single dose, fasted).
`CC(=O)O[C@@H]1[C@@H](O)[C@H](O[C@H]2CC[C@]34C[C@]35CC[C@]3(C)[C@@H]([C@@]6(C)CC[C@@H](C(C)(C)O)O6)[C@@H](O)C[C@@]3(C)[C@@H]5C[C@H](O[C@@H]3O[C@H](CO)[C@@H](O)[C@H](O)[C@H]3O)[C@H]4C2(C)C)OC[C@H]1O` gave an IC50 of greater than 200 µM (CYP1A2; enzyme activity, inhibitor; human, liver microsomes).
`N#Cc1cccc(-c2ccc3ncc(-c4cc(F)cc(F)c4)c(N4CCC(N)CC4)c3c2)c1O` has a Vd/F of 300 L (human, plasma; oral, 20 mg, single dose).
The CC50 of `COC(=O)N[C@H](C(=O)N1CCC[C@H]1c1nc(-c2ccc3c(c2)O[C@@H](c2ccccc2)n2c-3cc3cc(-c4c[nH]c([C@@H]5CCCN5C(=O)[C@@H](NC(=O)OC)C(C)C)n4)ccc32)c[nH]1)C(C)C` is reported as greater than 600 µM (BHK-21; cell growth or viability, CCK-8; 48 h).
For `CC(=O)O[C@H]1[C@H](O[C@H]2CC[C@]34C[C@]35CC[C@]3(C)[C@@H]([C@@]6(C)CC[C@@H](C(C)(C)O)O6)[C@@H](O)C[C@@]3(C)[C@@H]5C[C@H](O[C@@H]3O[C@H](CO)[C@@H](O)[C@H](O)[C@H]3O)[C@H]4C2(C)C)OC[C@@H](O)[C@@H]1O`, the IC50 was greater than 200 µM (CYP1A2; enzyme activity, inhibitor; human, liver microsomes).
The viability of `NS(=O)(=O)c1ccc(-c2ccc(Nc3ccc(F)c(Cl)c3)cc2)cc1` is reported as 75% (BHK-21; cell growth or viability, MTT; 100 µM).
The CC50 of `C#CCC(Cc1cnc2nc(N)nc(N)c2n1)c1ccc(C(=O)N[C@@H](CCC(=O)O)C(=O)O)cc1` (some centres unmarked) is reported as 104 µM (BHK-21; cell growth or viability, CCK-8; 48 h).
